From PubChem
Only some compounds are listed: those with a hit (about 1.8% of all), similar ones and a draw of the others.
697 NFkB inh = inhibitors of the PMA/ionomycin-induced NF-kB reporter in 697 B cells; 697 B-cell NF-kB luciferase reporter, 16 h; inhibition, % at 4 µM; 330,000 tested, 0.33% active; in the data active means inhibition above about 35%
NR2E3 ag-1 = agonists of human nuclear receptor NR2E3. 320,000 tested, 0.12% active. GST-NR2E3/biotin-RetCOR TR-FRET, 1536-well. inhibition of corepressor binding, % at 4.78 µM. Q9Y5X4;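 active means percent inhibition above the cutoff of mean plus 3 SD of all tested compounds, set per screening campaign, cut at about 20% in these data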;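 further: 0% = DMSO wells and 100% = biotin wells as full block of FRET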
Target sequence (Q9Y5X4 whole entry, looked up): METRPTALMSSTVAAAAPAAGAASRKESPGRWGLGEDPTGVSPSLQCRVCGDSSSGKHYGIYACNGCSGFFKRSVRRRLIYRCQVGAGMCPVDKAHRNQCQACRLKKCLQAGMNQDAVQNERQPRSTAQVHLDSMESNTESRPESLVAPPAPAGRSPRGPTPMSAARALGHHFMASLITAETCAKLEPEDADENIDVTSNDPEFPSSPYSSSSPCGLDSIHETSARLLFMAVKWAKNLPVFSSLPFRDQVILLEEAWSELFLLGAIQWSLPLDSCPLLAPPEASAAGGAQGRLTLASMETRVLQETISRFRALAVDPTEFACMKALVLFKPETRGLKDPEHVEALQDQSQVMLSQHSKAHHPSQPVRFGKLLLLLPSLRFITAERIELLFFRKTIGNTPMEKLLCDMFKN
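System: GST-tagged NR2E3 plus biotinylated RetCOR corepressor; Amount: 1.35 nM GST-tagged NR2E3 final; Dosing: single nominal compound dose of 4.8 µM; Schedule: 5 h incubation at 4 °C; Technique: TR-FRET with europium anti-GST and streptavidin-D2, 340 nm excitation; Controls: biotin wells as high control, 0.6% DMSO wells as low control.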
NR2E3 ag-2 = agonists of human NR2E3 nuclear receptor; Q9Y5X4; CHO-S Gal4-NCOR/VP16-NR2E3 two-hybrid, luciferase; inhibition of corepressor binding, % at 3.98 µM; 360,000 tested, 0.35% active;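 active means inhibition above the mean of all tested compounds plus 3 SD, cut at about 70% in these data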;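 further: 0% = DMSO with NR2E3 transfected cells and 100% = cells lacking NR2E3 construct; higher means lower luciferase signal from less NR2E3 corepressor binding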
Gli-Sufu block = Gli-Sufu pathway antagonism. Sufu-KO-LIGHT fibroblasts, Gli luciferase reporter luminescence. AID 588413. 340,000 tested, 0.74% active. inhibition, % at 5 µM;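 active means inhibition above about 55%, limit read from the data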;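 further: 0% = DMSO-treated cells and 100% = wells with medium but no cells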
GalR3 antagonist = antagonists of human GalR3 | O60755 | HEK293 GalR3-CNG cAMP membrane potential fluorescence; galR3 body fused to GalR1 C-terminus | inhibition, % at 3 µM | 360,000 tested, 0.44% active;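 active means inhibition above the screen-wide average plus 3 SD, cut at about 13% in these data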;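 further: forskolin and galanin both at EC90 stimulate the cells; cAMP rise reported by CNG channel membrane potential dye signal; 0% = forskolin plus galanin with DMSO and 100% = forskolin alone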
Jurkat NFkB inh = lowers PMA/ionomycin-induced NF-kB signal in Jurkat cells; PMA/ionomycin-induced NF-kB luciferase reporter, luminescence; inhibition, % at 4 µM; 330,000 tested, 0.53% active; in the data active means inhibition above about 50%
GalR3 conf = GalR3 (human) antagonism, confirmation | shares compounds with GalR3 antagonist | HEK293 GalR3 CNG cAMP biosensor, membrane potential fluorescence; galR3 fused to GalR1 carboxy tail; challenged with forskolin and galanin at EC90 | 1,600 tested, 59% active | inhibition, % at 3 µM | AID 652245;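 active means inhibition above the primary screen's cutoff, the mean inhibition of all screened compounds plus 3 SD, cut at about 13% in these data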;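 further: 0% = forskolin plus galanin and 100% = forskolin alone with DMSO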
CNG parental = parental cell agonism counter-screen for GalR3 antagonists | shares compounds with GalR3 antagonist | HEK293-CNG parental cells, cAMP membrane potential fluorescence; normalised: DMSO wells 0%, forskolin wells 100% | activation, % at 3 µM | 1,600 tested, 10% active | AID 652268; in the data active means activation above about 1.3%
Active calls of the source: *; x = no result given.

SMILES	697 NFkB inh	NR2E3 ag-1	NR2E3 ag-2	Gli-Sufu block	GalR3 antagonist	Jurkat NFkB inh	GalR3 conf	CNG parental
CCOC(=O)C1=C(C)NC2=C(C(=O)CCC2)C1c1ccc(O)c(OCC)c1 (stereo not drawn)	8	-3	4	6	16*	-8	24*	0
COc1cc(/C=N/NC(=S)N/N=C/c2cc(OC)c(OC)c(OC)c2)cc(OC)c1OC	-59	-4	-4	-25	20*	-16	16*	0
CCC(=O)OCCNc1cc(Sc2nccn2C)c2nonc2c1[N+](=O)[O-]	x	3	-10	-2	41*	x	21*	0
CCCCOc1ccc(OC(=O)c2cccnc2)cc1	-37	2	5	31	-2	-10	x	x
Cc1ccc2nc(SCC(=O)NCc3ccc(F)cc3)nc(=O)n2c1	-28	0	9	-4	18*	-13	3	0
Cc1ccc(-c2nnc(COC(=O)c3cc(=O)[nH]c4ccccc34)o2)cc1	6	3	-1	-2	13*	12	1	0
CC(=O)NC(Cc1c[nH]c2ccccc12)C(=O)OCC(=O)Nc1ccc2c(c1)OCO2 (stereo not drawn)	12	2	-11	-18	15*	-4	6	0
NC1=NC[C@H](Cc2ccc(O)cc2)N1CCc1cccc(F)c1	10	0	-5	-4	x	8	7	0
S=c1[nH]ccc2ccccc12	x	x	-32	-1	-2	x	x	x
C=CCN(c1ccccc1)S(=O)(=O)c1cccc(C(=O)NC2CCN(Cc3ccccc3)CC2)c1	-50	1	10	41	89*	48	62*	1.4*
C=CCCC1CN(Cc2ccc(OC)cc2)S(=O)(=O)c2c(Oc3ccc(C(C)C)cc3)cccc2O1 (stereo not drawn)	x	x	x	x	11	x	x	x
COC(=O)[C@]12C[C@H](CC(=O)N3CCN(C(=O)C4CC4)CC3)C(=O)N(Cc3ccccc3)C1=C[C@H](C(C)(C)C)O[C@@H]2C	x	x	x	x	-7	x	x	x
COCCCNC(=O)C1CCC(CNS(=O)(=O)c2ccc3c(c2)N(C(C)=O)CCO3)CC1 (stereo not drawn)	-4	1	-4	-15	-8	1	x	x
CCCCC(=O)Nc1nc2c(OC)cc([N+](=O)[O-])cc2s1	16	4	8	8	-2	7	x	x
C[C@H]1C[C@H]2[C@@H]3CCC4=CC(=O)C=C[C@]4(C)[C@@]3(F)[C@@H](O)C[C@]2(C)[C@@]1(O)C(=O)CO	16	1	23	6	28*	11	44*	3.9*
COc1ccc(C2c3ccc4ccccc4c3Oc3ncn(CCO)c(=N)c32)cc1 (stereo not drawn)	1	-2	-4	14	x	29	x	x
CC(CCc1ccccc1)NC(=O)Cn1cccc1C(=O)c1ccccc1 (stereo not drawn)	11	2	-8	-11	-6	-5	x	x
CCN(CC)S(=O)(=O)c1cccc(NC(=O)COC(=O)c2n[nH]c(=O)c3ccccc23)c1	-17	3	-10	6	15*	-5	51*	-1
Cc1c(C(=O)NCCC2=CCCCC2)sc2ncnc(N3CCCCC3C)c12 (stereo not drawn)	-7	1	-2	-10	2	-3	x	x
COc1cc(-c2c(C#N)c(N)nc3c2CCCC3)ccc1O	1	-2	-10	11	-4	4	x	x
O=C(CNC(=O)c1ccc2c(c1)S(=O)(=O)N=C1CCCCCN12)Nc1ccc(F)c(F)c1	15	1	12	-3	-4	-11	x	x
COc1ccccc1NC(=O)Nc1nc(CC(=O)N2CCN(c3ccc(F)cc3)CC2)cs1	-7	2	18	6	-1	7	x	x
C[C@@H]1C=CCCO[C@]12C(=O)N(Cc1ccc(F)cc1)c1cccc(Br)c12	x	x	x	x	-9	x	x	x
CCCC(=O)OCCNc1cc(Sc2nc3ccccc3[nH]2)c2nonc2c1[N+](=O)[O-]	25	0	-8	-15	26*	-2	35*	0
CSc1ccc(C(=O)C2CCCN(C(=O)CCn3cncn3)C2)cc1 (stereo not drawn)	18	0	6	2	0	-4	x	x
SMILES	697 NFkB inh	NR2E3 ag-1	NR2E3 ag-2	Gli-Sufu block	GalR3 antagonist	Jurkat NFkB inh	GalR3 conf	CNG parental
Brc1ccc(OCCCN2CCOCC2)cc1	8	3	-29	23	16*	-2	0	0
Cc1cccc(NC2=C(Cl)C(=O)OC2OC(C)C)c1 (stereo not drawn)	12	2	-26	-6	14*	-1	6	0
CC(=O)N1CCN(c2ccc(NC(=S)NC(=O)COc3ccc(C(C)(C)C)cc3)cc2)CC1	-48	2	-12	35	30*	16	95*	-1
Nc1nc(=O)n(C2OC(CO)C(O)C2O)cc1F (stereo not drawn)	x	x	7	x	-8	x	x	x
COc1cc(NC(=O)COc2cccc(C)c2C)ccc1NC(=O)c1ccco1	3	0	-1	2	14*	10	6	1
CCc1ccc(NC(=O)c2n[nH]c(=O)c3ccccc23)cc1	-125	-1	-80	-86	15*	-123	4	0
CC1(C)CC(=O)C2=C(C1)NC1=C(C(=O)c3ccccc31)C2c1ccc(O)cc1 (stereo not drawn)	5	-5	-3	44	34*	-14	60*	-1
CCOc1cc(/C=N/O)cc(Br)c1OCC(=O)NCc1ccccc1	-5	-2	22	5	3	0	x	x
O=C(Nc1ccccc1)Nc1cc([N+](=O)[O-])ccc1F	-133	-1	-33	0	21*	-96	-3	-1
CCC[C@@H](CNC)NC[C@H](Cc1ccccc1)NCCCCc1ccccc1	-22	-1	29	18	-6	11	x	x
COc1ccccc1NS(=O)(=O)c1ccc(C)c(C(=O)NC2CCN(Cc3ccccc3)CC2)c1	-41	x	-10	40	33*	24	81*	0
Cc1cc(C)c(C#N)c(SCc2[nH]nc3c2C(c2ccc(F)cc2)C(C#N)=C(N)O3)n1 (stereo not drawn)	-19	4	-27	13	18*	-6	39*	4.4*
Cc1cccc(NC(=O)CNC(=O)[C@H](CCc2ccccc2)NC(=O)[C@H]2O[C@@H](n3cnc4c(N)ncnc43)[C@H](O)[C@@H]2O)c1C	x	x	x	x	5	x	x	x
COc1ccc(C2CC(=O)C(c3ccc(Cl)cc3)=CN2Cc2ccccc2)cc1 (stereo not drawn)	x	x	x	x	-10	x	x	x
C[C@@H]1CCCCO[C@H](CN(C)C(=O)CCC(F)(F)F)[C@H](C)CN([C@@H](C)CO)C(=O)c2cc(NS(=O)(=O)c3ccc(Cl)cc3)ccc2O1	x	x	x	x	-8	x	x	x
COc1cc(CNCc2ccccn2)ccc1OCC(=O)NC(C)(C)C	-60	-4	10	14	9	35	x	x
COc1c2c(cc3c1c(=O)c1ccccc1n3C)OCO2	x	x	x	x	-6	x	x	x
